Bioassay records (PubChem)
GPR7 antagonist – antagonists of human GPR7 (neuropeptides B/W receptor 1); P48145; GPR7-expressing cells, fluorescence antagonist assay; inhibition, % at 4.4 µM; actives 1.1% (n = 290,000); AID 1861; in the data active = inhibition above about 16%, passing the limit was not always enough;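 note: cells stimulated with the agonist NPW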
zfTRPN1 agonist – activates the zebrafish TRPN1 channel; HEK293 zebrafish TRPN1-YFP, Fluo-8 calcium fluorescence; 100% = response to 87 µM carbachol; activation, % at 3 µM; actives 0.18% (n = 220,000);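 active = activation above its plate's cutoff, the mean activation of test wells on that plate plus 3 SD, cut at about 19% in these data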
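Material: zebrafish TRPN1-YFP in HEK293 cells. Doses: one dose of 3 µM, 0.3% DMSO. Incubation: dye 1 h 37 °C plus 30 min RT. Measured by: intracellular calcium fluorescence with Fluo-8.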
TRPML3 agonist – agonists of human TRPML3 channel | actives 0.29% (n = 220,000) | HEK293 TRPML3-YFP, Fluo-8 calcium fluorescence; 100% = the carbachol control signal | activation, % at 3 µM | Q8TDD5 | AID 1448;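 active = activation above its plate's cutoff, the mean activation of the plate's test wells plus 3 SD, cut at about 12% in these data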
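system = HEK293 cells stably carrying human TRPML3-YFP | doses = one concentration, 3 µM nominal, 0.3% DMSO | timing = dye loading 1 h 37 °C then 30 min ambient, 125 s read | detection = Fluo-8 calcium dye fluorescence, ex 470-495, em 515-575 nm | benchmarks = high control carbachol 87 µM, low control DMSO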
TAAR1 agonist – human TAAR1 agonism. Q96RJ0. CHO RD-HGA16 TAAR1, Fluo-8 calcium fluorescence; vehicle wells 0%, saturating PEA agonist 100%. activation, % at 3 µM. actives 0.99% (n = 360,000);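 active = activation above the mean activation of all test compounds in the run plus 3 SD, cut at about 38% in these data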
Target sequence (Q96RJ0 whole entry, looked up): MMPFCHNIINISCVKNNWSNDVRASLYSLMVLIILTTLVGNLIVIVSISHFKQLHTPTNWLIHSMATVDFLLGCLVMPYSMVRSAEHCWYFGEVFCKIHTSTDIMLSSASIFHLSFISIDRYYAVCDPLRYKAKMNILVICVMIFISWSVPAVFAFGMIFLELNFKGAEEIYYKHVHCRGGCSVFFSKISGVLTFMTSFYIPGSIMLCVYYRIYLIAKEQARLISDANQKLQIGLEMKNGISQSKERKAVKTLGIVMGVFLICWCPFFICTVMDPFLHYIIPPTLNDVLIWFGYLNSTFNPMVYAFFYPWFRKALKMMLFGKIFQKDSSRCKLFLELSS
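test system = CHO RD-HGA16 cells carrying human TAAR1 plus Gα16 | schedule = 17-24 h seeding, 75 min 37 °C dye, 30 min RT | compound dosing = 3 µM single concentration | control set = DMSO and PEA EC100 | replicates = n 1 | signal = Fluo-8 fluorescence, 5 s baseline then 140 s kinetic read | measure = percent activation vs PEA EC100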
LANA-H2A inh – blocks KSHV LANA binding to histone H2A/H2B; Q9QR71; cell-free LANA-H2A/H2B peptide, fluorescence polarization; inhibition, % (concentration not given with the values); actives 0.6% (n = 320,000); AID 2629; in the data active = inhibition mostly above about 10%, no sharp cut-off; inactive = mostly below about 6.7%
TAAR1 antagonist – antagonists of human TAAR1. AID 624466. actives 1.5% (n = 360,000). CHO RD-HGA16 TAAR1, Fluo-8 calcium fluorescence, antagonist. inhibition, % at 3 µM;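 active = inhibition above a per-plate cutoff, the mean inhibition of test compounds on that plate plus 3 SD, cut at about 49% in these data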
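Test system – hTAAR1-expressing CHO RD-HGA16 cells, Gα16-coupled · Reagent – β-PEA at EC80 concentration, post-compound challenge · Compound dosing – 3 µM, single point · Timing – 140 s kinetic read after compound, 140 s after agonist · Detection – Fluo-8 intracellular calcium dye fluorescence, real-time kinetic reads · Control set – DMSO and EC80 PEA controls · Repeats – n of 1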
GPR7 antag conf – human GPR7 antagonism, confirmation assay | shares compounds with GPR7 antagonist | GPR7-expressing cells, calcium fluorescence antagonist mode | inhibition, % at 4.4 µM | actives 52% (n = 2,400) | AID 1952; in the data active = inhibition above about 24%;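 note: stimulated with the GPR7 agonist NPW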
MCHR1 antag – antagonizes human MCHR1, a GPR7 antagonist counter-screen; MCHR1-expressing cells, fluorescence antagonist assay; shares compounds with GPR7 antagonist; actives 62% (n = 2,400); inhibition, % at 4.4 µM; in the data active = inhibition above about 22%
Large screens that a line does not name were inactive (follow-up assays come after a bar, where shown). Sampled rows, rich in hits. Any-hit rate of the full collection: about 3.4%.

O=C(Nc1ccc2ccccc2c1)C(c1ccc(C(F)(F)F)cc1)n1c(=O)c(-c2cc3ccccc3[nH]2)nc2ccccc21 (stereo not given)	none (no result: GPR7 antagonist, zfTRPN1 agonist, TRPML3 agonist, LANA-H2A inh)
Cc1ccc(NC(=O)c2nc(S(=O)(=O)Cc3ccccc3)ncc2Cl)cc1	GPR7 antagonist 35 (no result: zfTRPN1 agonist, TRPML3 agonist) | GPR7 antag conf 60 | MCHR1 antag 98
C=CCOc1c(CNC2CCCC2)cc(Cl)cc1OC	GPR7 antagonist 26 | GPR7 antag conf inactive | MCHR1 antag inactive
CC(=O)NCCCCCC(=O)O	none (no result: GPR7 antagonist, zfTRPN1 agonist, TRPML3 agonist, LANA-H2A inh)
CCS(=O)(=O)c1ncc(Cl)c(C(=O)Nc2ccc(S(=O)(=O)N(C)c3ccccc3)cc2)n1	GPR7 antagonist 61, TAAR1 antagonist 56 (no result: zfTRPN1 agonist, TRPML3 agonist) | GPR7 antag conf 96 | MCHR1 antag 98
CC(Sc1nnc(C2CC2)n1-c1ccccc1)C(=O)N1CCCC1 (stereo not given)	none (no result: GPR7 antagonist, zfTRPN1 agonist, TRPML3 agonist, LANA-H2A inh)
COc1ccccc1-c1nnc(C2CCN(S(=O)(=O)c3ccc([N+](=O)[O-])cc3)CC2)o1	GPR7 antagonist 21 (no result: zfTRPN1 agonist, TRPML3 agonist) | GPR7 antag conf 48 | MCHR1 antag 32
CCOC(=O)N1CCC(N(C(=O)Nc2cccc(OC)c2)C(C)CC)CC1 (stereo not given)	GPR7 antagonist 32 | GPR7 antag conf inactive | MCHR1 antag inactive
O=C(c1ccccc1)N(Cc1cccc(Br)c1)C1CCS(=O)(=O)C1 (stereo not given)	GPR7 antagonist 35 (no result: zfTRPN1 agonist, TRPML3 agonist) | GPR7 antag conf inactive | MCHR1 antag inactive
CCC(C)NCCOCCOc1ccc(Cl)c2ccccc12 (stereo not given)	GPR7 antagonist 71, LANA-H2A inh 12 | GPR7 antag conf 50 | MCHR1 antag 53
C=CCCC[C@H]1OC(=O)[C@H](C)NC(=O)[C@H](C(C)C)NC(=O)[C@@H]2CCCN2C(=O)[C@H](Cc2ccccc2)OC(=O)[C@@H](C(C)C)N(C)C(=O)[C@H](C(C)C)NC(=O)C1(C)C	none (no result: GPR7 antagonist, zfTRPN1 agonist, TRPML3 agonist, LANA-H2A inh)
CCc1ccc(OCc2nnc(NC(=O)c3cccs3)s2)cc1	GPR7 antagonist 25 | GPR7 antag conf inactive | MCHR1 antag inactive
O=C1C(Cl)=C(NCCCN2CCOCC2)C(=O)N1CCc1ccccc1	none
CCC(C)NCCOCCOc1ccc(Cl)c(C)c1C (stereo not given)	GPR7 antagonist 21 | GPR7 antag conf 24 | MCHR1 antag 25
CCCCCCN1C2=NCCCN2c2ccccc21	GPR7 antagonist 26 | GPR7 antag conf inactive | MCHR1 antag inactive
Nc1cc2ccccc2cc1NS(=O)(=O)N1CCCCC1	none (no result: GPR7 antagonist, zfTRPN1 agonist, TRPML3 agonist, LANA-H2A inh)
O=C(NCC1CCCO1)C(c1cccs1)N(C(=O)Cn1nnc(-c2cccs2)n1)C1CCCC1 (stereo not given)	none
Cc1ccc(-n2c(SCC(=O)N3CC(=O)Nc4ccccc43)nc3ccccc3c2=O)cc1	GPR7 antagonist 27 | GPR7 antag conf inactive | MCHR1 antag inactive
CS(=O)(=O)c1sc(C#N)c2c1C(=O)CC(c1ccccc1)C2 (stereo not given)	GPR7 antagonist 75, TAAR1 antagonist 73 | GPR7 antag conf 97 | MCHR1 antag 94
O=C(O)CCn1c2ccccc2c2nc3ccccc3nc21	GPR7 antagonist 28 (no result: zfTRPN1 agonist, TRPML3 agonist) | GPR7 antag conf inactive | MCHR1 antag inactive
CC(=O)c1ccc(NC(=O)CSc2ccc(-c3sc(C)nc3C)nn2)cc1	GPR7 antagonist 26, TAAR1 antagonist 64 (no result: zfTRPN1 agonist, TRPML3 agonist) | GPR7 antag conf 43 | MCHR1 antag 76
C[C@H](CO)N1C[C@H](C)[C@@H](CN(C)C(=O)c2ccncc2)OCc2cn(nn2)CCCC1=O	none (no result: GPR7 antagonist, zfTRPN1 agonist, TRPML3 agonist, LANA-H2A inh)
CCN(c1ccccc1)S(=O)(=O)c1ccc(NC(=O)c2nc(S(C)(=O)=O)ncc2Cl)cc1	GPR7 antagonist 98 (no result: zfTRPN1 agonist, TRPML3 agonist, TAAR1 agonist, TAAR1 antagonist) | GPR7 antag conf 97 | MCHR1 antag 102
COc1cccc(C(c2sc3ncnn3c2O)N2CC(C)OC(C)C2)c1 (stereo not given)	none
CN(C)CCC(O)(c1ccccc1)c1ccccc1Cl (stereo not given)	none (no result: GPR7 antagonist, zfTRPN1 agonist, TRPML3 agonist, LANA-H2A inh)
CCO[C@H]1OC(C(=O)NCc2ccccc2)=C[C@@H](c2ccc3c(c2)OCO3)[C@@H]1CCCO	GPR7 antagonist 33, TAAR1 agonist 50 | GPR7 antag conf inactive | MCHR1 antag inactive
CC(C)/C=C/C(=O)N1CCCC(N2CCN(c3ccccc3F)CC2)C1 (stereo not given)	none (no result: zfTRPN1 agonist, TRPML3 agonist)
